Measurements from ChEMBL document CHEMBL1154735, “A strategy to minimize reactive metabolite formation: discovery of (S)-4-(1-cyclopropyl-2-methoxyethyl)-6-[6-(difluoromethoxy)-2,5-dimethylpyridin-3-ylamino]-5-oxo-4,5-dihydropyrazine-2-carbonitrile as a potent, orally bioavailable corticotropin-releasing factor-1 receptor antagonist” (J Med Chem, 2009).

Key:
[1] = Clearance in Sprague-Dawley rat at 2 mg/kg, iv after 0.17 to 24 hrs by LC/MS/MS analysis; assay type: ADME, organism-based; design: dose 2 mg/kg, route intravenous; details: in vivo
[2] = Half life in Sprague-Dawley rat at 2 mg/kg, iv by LC/MS/MS analysis; assay type: ADME, organism-based; design: dose 2 mg/kg, route intravenous; details: in vivo
[3] = AUC in Sprague-Dawley rat at 10 mg/kg, po dosed as aqueous suspension of 1% polysorbate 80 in 0.5% methylcellulose after 0.25 to 24 hrs by LC/MS/MS analysis; assay type: ADME, organism-based; design: time upper 24 hr, time lower 0.25 hr, dose 10 mg/kg, route oral; details: in vivo
[4] = Oral bioavailability in Sprague-Dawley rat at 10 mg/kg dosed as aqueous suspension of Labrafil M 1944CS/DMAC/polysorbate 80, 85:10:5 (v/v) after 0.25 to 24 hrs by LC/MS/MS analysis; assay type: ADME, organism-based; details: in vivo
[5] = Octanol-water partition coefficient, log D at pH 7.4; assay type: physicochemical
In short: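 Partitioning between octanol and water at pH 7.4.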

[6] = system: Liver microsomes; assay: Metabolic stability in NADPH-fortified human liver microsomes assessed as pyrazinone oxidation metabolite formation at 10 uM after 30 mins by HPLC/UV/MS analysis; assay type: ADME, Microsome; details: 0.5 h
In short: (§1)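 Pooled rat or human liver microsomes 1 mg/mL, 10 μM substrate, 100 mM potassium phosphate pH 7.4, 37 °C, started with NADPH-regenerating system (1.3 mM NADP+, 3.3 mM glucose-6-phosphate, 3.3 mM MgCl2, 0.5 U/mL G6PDH); GSH 5 mM in trapping runs. Sampled 0 and 30 min, acetonitrile quench; abundance as UV peak area (330–340 nm) fraction of all drug-related components by HPLC/UV/MS.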

[7] = system: Liver microsomes; assay: Metabolic stability in NADPH-fortified human liver microsomes assessed as GSH adduct formation at 10 uM after 30 mins by HPLC/UV/MS analysis; assay type: ADME, Microsome; details: 0.5 h; in short: as §1
[8] = Metabolic stability in NADPH-fortified rat liver microsomes assessed as parent compound remaining at 10 uM after 30 mins by HPLC/UV/MS analysis; assay type: ADME, Microsome; details: read-out: Stability; in short: as §1
[9] = system: Liver microsomes; assay: Metabolic stability in NADPH-fortified rat liver microsomes assessed as pyrazinone oxidation metabolite formation at 10 uM after 30 mins by HPLC/UV/MS analysis; assay type: ADME, Microsome; details: 0.5 h; in short: as §1
[10] = Drug metabolism in bile duct cannulated Sprague-Dawley rat assessed as GSH adduct formation in urine at 20 mg/kg, po after 24 hrs by HPLC/UV/MS analysis; assay type: ADME, organism-based; design: dose 20 mg/kg, route oral; details: in vivo
In short: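 Male Sprague–Dawley bile duct cannulated rats (n = 3) dosed orally at 20 mg/kg in PEG/ethanol 90:10; vehicle-dosed controls (n = 3). Bile and urine pooled over 0–24 h, acetonitrile-precipitated and profiled by HPLC/UV/MS (Hydro-RP column, PDA 200–550 nm, positive-ion full and data-dependent scans).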

[11] = system: Rattus norvegicus; assay: Total plasma concentration in Sprague-Dawley rat at 0.56 mg/kg, po after 1 to 3 hrs by LC/MS/MS analysis; assay type: ADME, organism-based; design: dose 0.56 mg/kg, route oral; details: in vivo
[12] = system: Rattus norvegicus; assay: Plasma free concentration in Sprague-Dawley rat at 1.8 mg/kg, po after 1 to 3 hrs by LC/MS/MS analysis; assay type: ADME, organism-based; design: dose 1.8 mg/kg, route oral; details: in vivo
[13] = system: Rattus norvegicus; assay: Ex vivo receptor occupancy of CRF1 receptor in Sprague-Dawley rat brain parietal assessed as inhibition of [125I]sauvagine binding at 0.56 mg/kg, po after 90 mins by autoradiography; assay type: functional; details: 1.5 h
[14] = system: Rattus norvegicus; assay: Ex vivo receptor occupancy of CRF1 receptor in Sprague-Dawley rat brain parietal assessed as inhibition of [125I]sauvagine binding at 3 mg/kg, po after 90 mins by autoradiography; assay type: functional; details: 1.5 h
[15] = system: Rattus norvegicus; assay: Anxiolytic activity in Sprague-Dawley rat assessed as decrease in exit latency at 0.56 mg/kg, po after 60 mins by defensive withdrawal test relative to control; assay type: functional; design: scale not given: the % may be the effect or the level left
In short: (§2)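 Rats placed in a darkened chamber within an open illuminated field; time to emerge measured 60 min after oral dosing (0.56–3 mg/kg), n = 8; percent decrease in exit latency versus vehicle-treated animals, p < 0.05 significance.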

[16] = system: Rattus norvegicus; assay: Anxiolytic activity in Sprague-Dawley rat assessed as decrease in exit latency at 1 mg/kg, po after 60 mins by defensive withdrawal test relative to control; assay type: functional; design: scale not given: the % may be the effect or the level left; in short: as §2
[17] = Volume of distribution at steady state in Beagle dog at 2 mg/kg, iv after 0.17 to 24 hrs by LC/MS/MS analysis; assay type: ADME, organism-based, Canis lupus familiaris; design: dose 2 mg/kg, route intravenous; details: in vivo, read-out: Vdss
In short: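 Male beagle dogs (n = 4) given 2 mg/kg iv in propylene glycol:ethanol 90:10 (v/v), 1 mL/kg infused over 5 min at 0.2 mL/kg/min. Plasma stored at –20 °C and analysed by LC/MS/MS after acetonitrile precipitation.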

[18] = AUC in Beagle dog at 2 mg/kg, po dosed as […] after 0.25 to 24 hrs by LC/MS/MS analysis; assay type: ADME, organism-based, Canis lupus familiaris; design: time upper 24 hr, time lower 0.25 hr, dose 2 mg/kg, route oral; details: in vivo
[19] = Cmax in Beagle dog at 2 mg/kg, po dosed as aqueous suspension of 1% polysorbate 80 in 0.5% methylcellulose after 2 to 4 hrs by LC/MS/MS analysis; assay type: ADME, organism-based, Canis lupus familiaris; design: dose 2 mg/kg, route oral; details: in vivo
[20] = AUC in Beagle dog at 3 mg/kg, po dosed as aqueous suspension of Labrafil M 1944CS/DMAC/polysorbate 80, 85:10:5 (v/v) after 0.25 to 24 hrs by LC/MS/MS analysis; assay type: ADME, organism-based, Canis lupus familiaris; design: time upper 24 hr, time lower 0.25 hr, dose 3 mg/kg, route oral; details: plasma
In short: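 Oral solution dosing at 3 mg/kg in Labrafil M 1944CS/DMAC/polysorbate 80, 85:10:5 (v/v), at 1 mL/kg, in fasted male beagle dogs (n = 2). Samples were acetonitrile-precipitated with internal standard and measured by LC/MS/MS using selected reaction monitoring in positive ion mode.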

[21] = Cmax in Beagle dog at 3 mg/kg, po dosed as aqueous suspension of Labrafil M 1944CS/DMAC/polysorbate 80, 85:10:5 (v/v) after 2 to 4 hrs by LC/MS/MS analysis; assay type: ADME, organism-based, Canis lupus familiaris; design: dose 3 mg/kg, route oral; details: in vivo
In short: (§3)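 Fasted male beagle dogs dosed orally at 1 mL/kg: 2 mg/kg as 0.2% polysorbate 80 in 0.5% methylcellulose suspension (n = 4) or 3 mg/kg in Labrafil M 1944CS/DMAC/polysorbate 80 85:10:5 (n = 2). Femoral vein blood 0.25–24 h; plasma by LC/MS/MS.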

[22] = Oral bioavailability in Beagle dog at 3 mg/kg, po dosed as aqueous suspension of Labrafil M 1944CS/DMAC/polysorbate 80, 85:10:5 (v/v) after 0.25 to 24 hrs by LC/MS/MS analysis; assay type: ADME, organism-based, Canis lupus familiaris; details: in vivo; in short: as §3
[23] = system: Rattus norvegicus; assay: Ex vivo receptor occupancy of CRF1 receptor in po dosed Sprague-Dawley rat brain parietal assessed as inhibition of [125I]sauvagine binding after 90 mins by autoradiography; assay type: functional, organism-based
[24] = system: Rattus norvegicus; assay: Toxicity in Sprague-Dawley rat at 20 mg/kg after 2 weeks; assay type: organism-based; design: dose 20 mg/kg; details: in vivo, 336 h
[25] = system: Rattus norvegicus; assay: Toxicity in Sprague-Dawley rat at 60 mg/kg after 2 weeks; assay type: organism-based; design: dose 60 mg/kg; details: in vivo, 336 h
[26] = system: Rattus norvegicus; assay: Toxicity in Sprague-Dawley rat at 175 mg/kg after 2 weeks; assay type: organism-based; design: dose 175 mg/kg; details: in vivo, 336 h

For `COC[C@H](C1CC1)n1cc(C#N)nc(Nc2cc(C)c(OC(F)F)nc2C)c1=O`, the clearance [1] was 29 mL/min/kg, the half-life [2] was 9.3 h and the AUC [3] was 4.1 µM·h. It also gave a bioavailability [4] of 66%, a logD [5] of 3.9 and an Activity [6] of less than 1%. The Activity [7] was 1%, the remaining at 0.5 h, 10 µM [8] was 82% and the Activity [9] was less than 1%. For the same molecule, the Activity [10] was 0.1%, the concentration [11] was 24 nM and the “Cp(f)” value [12] was 2.9 nM. The inhibition in vivo at 0.56 mg/kg [13] was 39%, the inhibition in vivo at 3 mg/kg [14] was 80% and the Activity [15] was 7%. For the same molecule, the Activity [16] was 28%, the Vd [17] was 13 L/kg and the AUC [18] was 7.6 µM·h. It also gave a Cmax [19] of 880 nM, an AUC [20] of 17 µM·h and a Cmax [21] of 1400 nM. For the same molecule, the bioavailability [22] was 70%, the Activity [23] was “Dose-dependent effect” and the Activity [24] was “Non-toxic”. For the same molecule, the Activity [25] was “Non-toxic” and the Activity [26] was “Non-toxic”.
